Here are results for two compounds from ChEMBL document CHEMBL3526063, “Metabolism and pharmacokinetics of JM6 in mice: JM6 is not a prodrug for Ro-61-8048” (Drug Metab Dispos, 2012).

What is called AUC(0-t) is exposure summed from dosing to a finite time, without extrapolation to infinity. Low readings indicate less exposure, high ones more exposure. As a reminder, the Cmax is the highest concentration seen after dosing. One may read the Tmax as the time from dosing to the highest level. In general, IC50 refers to the concentration that gives 50% inhibition. What is called AUC(0-inf) is total exposure, with the tail of the curve extrapolated. Higher therefore signals more exposure. By clearance is commonly meant the volume of plasma or blood freed of the substance per unit of time. A high value points to a high capacity for elimination. Usually MRT stands for the average time that molecules of a dose stay in the body. By half-life is commonly meant how long it takes for the measured level to halve. The term AUC denotes the area under the concentration-time curve, a measure of exposure.

Data set [1] is described as follows: AUClast in C57BL/6N mouse at 0.05 mg/kg, po administered via gavage by LC-MS/MS analysis. The arrangement: time 0 - last, dose 0.05 mg/kg, route oral. It is filed as ADME, organism-based. The conditions noted are these: plasma. An outline of the steps: (§1)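 Male C57BL/6N mice were dosed by oral gavage at 10 mL/kg with a fine suspension in 10% hydroxypropyl-β-cyclodextrin in 50 mM phosphate buffer, pH 7. Plasma was taken at non-serial time points (n=3 per time point), extracted with 0.1% formic acid in acetonitrile containing diclofenac as internal standard, and quantified by UPLC-MS/MS. Composite non-compartmental parameters came from mean concentrations; AUClast by linear trapezoid, kel from at least three terminal points.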

Data set [2] relates to Mus musculus. The data set can be described thus: Dose normalised AUC in C57BL/6N mouse at 0.05 mg/kg, po administered via gavage by LC-MS/MS analysis. It is filed as ADME, organism-based. The conditions noted are these: in vivo. The arrangement: dose 0.05 mg/kg, route oral. An outline of the steps: as §1
Data set [3] in a line: Cmax in C57BL/6N mouse at 0.05 mg/kg, po administered via gavage by LC-MS/MS analysis. The conditions noted are these: in vivo. Set-up: dose 0.05 mg/kg, route oral. It is filed as ADME, organism-based. An outline of the steps: as §1
Data set [4] has as its system Mus musculus. The data set can be described thus: Dose normalised Cmax in C57BL/6N mouse at 0.05 mg/kg, po administered via gavage by LC-MS/MS analysis. The class given is ADME, organism-based. Set-up: dose 0.05 mg/kg, route oral. The conditions noted are these: in vivo. The method, boiled down:
as §1

Data set [5] in a line: Tmax in C57BL/6N mouse at 0.05 mg/kg, po administered via gavage by LC-MS/MS analysis. It is filed as ADME, organism-based. The arrangement: dose 0.05 mg/kg, route oral. Particulars: in vivo. The method, boiled down:
(§2)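 Male C57BL/6N mice dosed by oral gavage (10 mL/kg) as fine suspensions in 10% hydroxypropyl-β-cyclodextrin in 50 mM phosphate buffer pH 7; dose formulations verified by LC-MS/MS. Plasma analysed by LC-MS/MS; composite non-compartmental parameters from mean concentrations (n=3 per time point), C0 set to zero. %F = dose-normalised po AUCinf over dose-normalised iv AUCinf, only within linear range.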

The nature of data set [6]: Plasma protein binding in mouse at 5 and 20 uM for 6 hrs by LC-MS/MS analysis. It is filed as ADME, cell-free. Particulars: read-out: PPB. The method, boiled down:
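Equilibrium dialysis: plasma fortified in triplicate (5 and 20 µM rat and mouse; 10 µM human) on donor side, PBS on receiver side; 37°C, 200 rpm, 6 h; both sides by LC-MS/MS.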

For data set [7], the target named is Kynurenine 3-monooxygenase (Rattus norvegicus, UniProt O88867). Kind of data set: Inhibition of Wistar rat KMO assessed as 3-hydroxykynurenine formation preincubated for 5 mins using 100 uM kynurenine as substrate by LC-MS/MS analysis in presence of 3 mg/ml plasma protein. The method, boiled down: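 KMO from Wistar rat liver (0.3 mg protein/ml) preincubated 5 min at 25°C with compound plus 3 mg/mL plasma protein in 100 mM potassium phosphate pH 7.4, 200 µM NADPH, G6PDH regenerating system. Started with 100 µM kynurenine, 40 min, stopped with TCA; 3-hydroxykynurenine by LC-MS/MS. 8-point 3-fold dilutions; triplicates, ≥2 runs.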

Data set [8] in a line: AUClast in C57BL/6N mouse at 5 mg/kg, iv administered as single dose by LC-MS/MS analysis. It is filed as ADME, organism-based. The arrangement: time 0 - last, dose 5 mg/kg, route intravenous. The conditions noted are these: plasma. The method, boiled down:
(§3)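 Single intravenous bolus of 5 mg/kg to male C57BL/6N mice, given as a filtered 1 mg/mL solution in DMSO:PEG400:water 10:50:40 (v/v). Plasma was extracted in acidified acetonitrile with diclofenac as internal standard and analysed by UPLC-MS/MS. Non-compartmental analysis used mean concentrations (n=3 per time point), with C0 back-extrapolated from the first two samples. AUCinf = AUClast + Ct/kel.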

Data set [9] in a line: AUC(infinity) in C57BL/6N mouse at 5 mg/kg, iv administered as single dose by LC-MS/MS analysis. The class given is ADME, organism-based. Set-up: time infinity, dose 5 mg/kg, route intravenous. Particulars: plasma. The method, boiled down: as §3
The nature of data set [10]: Plasma clearance in C57BL/6N mouse at 5 mg/kg, iv administered as single dose by LC-MS/MS analysis. Set-up: dose 5 mg/kg, route intravenous. It is filed as ADME, organism-based. An outline of the steps:
(§4)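 Male C57BL/6N mice given 5 mg/kg iv bolus as 1 mg/mL filtered solution in DMSO:PEG400:water 10:50:40. Plasma extracted with acidified acetonitrile (diclofenac IS), analysed by LC-MS/MS. Composite non-compartmental parameters from mean concentrations (n=3 per time point); C0 back-extrapolated from first two points; kel from at least last three concentrations.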

The nature of data set [11]: Volume of distribution at steady state in C57BL/6N mouse at 5 mg/kg, iv administered as single dose by LC-MS/MS analysis. The class given is ADME, organism-based. Set-up: dose 5 mg/kg, route intravenous. Particulars: in vivo, read-out: Vdss. The method, boiled down:
as §4

Data set [12] in a line: Mean residence time in C57BL/6N mouse at 5 mg/kg, iv administered as single dose by LC-MS/MS analysis. The class given is ADME, organism-based. The arrangement: dose 5 mg/kg, route intravenous. The conditions noted are these: in vivo. The method, boiled down: as §4
Data set [13] concerns Mus musculus. The data set can be described thus: Dose normalised Cmax in C57BL/6N mouse at 10 mg/kg, po administered via gavage containing <0.4% Ro-61-8048 by LC-MS/MS analysis. The class given is ADME, organism-based. The arrangement: dose 10 mg/kg, route oral. Particulars: in vivo. An outline of the steps:
as §1

Data set [14] relates to Mus musculus. The data set can be described thus: Tmax in C57BL/6N mouse at 10 mg/kg, po administered via gavage containing <0.4% Ro-61-8048 by LC-MS/MS analysis. It is filed as ADME, organism-based. The arrangement: dose 10 mg/kg, route oral. The conditions noted are these: in vivo. An outline of the steps:
as §2

A short description of data set [15]: Half life in simulated gastric fluid of pH 1.2 at 10 uM after 2 and 4 hrs by LC-UV analysis. It is filed as ADME. The method, boiled down:
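Compound at 10 µM was shaken at about 25 °C in simulated gastric fluid (2 g/L NaCl, 3.2 g/L pepsin, 0.7% HCl, pH 1.2) and in pepsin-free gastric buffer. Aliquots were taken at 0, 2 and 4 h, diluted into DMSO, and analysed immediately by LC-UV at 254 nm.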

The nature of data set [16]: Metabolic stability in mouse blood assessed as half life at 5 uM by LC-MS/MS analysis. The class given is ADME, tissue-based.
A short description of data set [17]: Cmax in mouse at 10 mg/kg, po. It is filed as ADME, organism-based. The arrangement: dose 10 mg/kg, route oral. Particulars: in vivo.
A short description of data set [18]: Cmax in mouse at 25 mg/kg, po. The class given is ADME, organism-based. The conditions noted are these: in vivo. The arrangement: dose 25 mg/kg, route oral.
Data set [19] concerns the target Kynurenine 3-monooxygenase (Homo sapiens, UniProt O15229). Kind of data set: Inhibition of KMO (unknown origin).
The nature of data set [20]: AUClast in C57BL/6N mouse at 5 mg/kg, iv administered as single dose containing <0.4% Ro-61-8048 by LC-MS/MS analysis. The arrangement: time 0 - last, dose 5 mg/kg, route intravenous. Particulars: plasma. It is filed as ADME, organism-based. The method, boiled down: as §3
The nature of data set [21]: AUC(infinity) in C57BL/6N mouse at 5 mg/kg, iv administered as single dose containing <0.4% Ro-61-8048 by LC-MS/MS analysis. Set-up: time infinity, dose 5 mg/kg, route intravenous. It is filed as ADME, organism-based. The conditions noted are these: plasma. An outline of the steps: as §3
Data set [22] in a line: Mean residence time in C57BL/6N mouse at 5 mg/kg, iv administered as single dose containing <0.4% Ro-61-8048 by LC-MS/MS analysis. The conditions noted are these: in vivo. Set-up: dose 5 mg/kg, route intravenous. It is filed as ADME, organism-based. An outline of the steps:
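Male C57BL/6N mice given 5 mg/kg iv bolus (1 mg/mL, DMSO:PEG400:water 10:50:40, filtered); dosed material carried Ro-61-8048 as impurity, which was also quantified in plasma. LC-MS/MS after acetonitrile/formic acid extraction; composite non-compartmental analysis of mean concentrations (n=3 per time point), C0 back-extrapolated, kel from ≥3 terminal points.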

The nature of data set [23]: Half life in C57BL/6N mouse at 5 mg/kg, iv administered as single dose containing <0.4% Ro-61-8048 by LC-MS/MS analysis. The class given is ADME, organism-based. Set-up: dose 5 mg/kg, route intravenous. Particulars: in vivo. The method, boiled down:
as §3

Data set [24] deals with Mus musculus. The data set can be described thus: AUC(infinity) in C57BL/6N mouse at 10 mg/kg, po administered via gavage containing <0.4% Ro-61-8048 by LC-MS/MS analysis. The conditions noted are these: in vivo. The arrangement: time infinity, dose 10 mg/kg, route oral. The class given is ADME, organism-based, Plasma. An outline of the steps: as §1
The subject of data set [25] is Liver. Kind of data set: Metabolic stability in mouse liver microsomes assessed as half life at 1 uM after 5 to 40 mins by LC-MS/MS analysis.
The subject of data set [26] is Liver. The data set can be described thus: Metabolic stability in mouse liver microsomes assessed as intrinsic clearance at 1 uM after 5 to 40 mins by LC-MS/MS analysis.

Sequence of Kynurenine 3-monooxygenase (Homo sapiens, UniProt O15229) (O15229 whole entry): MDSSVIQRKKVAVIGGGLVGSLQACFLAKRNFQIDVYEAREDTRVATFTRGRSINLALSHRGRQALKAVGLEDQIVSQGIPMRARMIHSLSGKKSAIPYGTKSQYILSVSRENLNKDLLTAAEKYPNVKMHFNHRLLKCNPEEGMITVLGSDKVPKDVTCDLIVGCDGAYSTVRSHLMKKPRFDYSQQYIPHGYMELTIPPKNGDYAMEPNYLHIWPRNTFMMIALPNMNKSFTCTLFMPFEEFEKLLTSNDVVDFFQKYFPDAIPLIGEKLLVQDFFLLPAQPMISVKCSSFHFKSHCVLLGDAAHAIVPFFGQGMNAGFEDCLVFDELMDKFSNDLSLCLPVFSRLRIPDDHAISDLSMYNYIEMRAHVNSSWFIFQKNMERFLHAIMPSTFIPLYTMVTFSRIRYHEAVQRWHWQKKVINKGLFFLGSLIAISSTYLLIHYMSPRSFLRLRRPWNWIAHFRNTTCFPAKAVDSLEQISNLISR
Sequence of Kynurenine 3-monooxygenase (Rattus norvegicus, UniProt O88867) (O88867 whole entry): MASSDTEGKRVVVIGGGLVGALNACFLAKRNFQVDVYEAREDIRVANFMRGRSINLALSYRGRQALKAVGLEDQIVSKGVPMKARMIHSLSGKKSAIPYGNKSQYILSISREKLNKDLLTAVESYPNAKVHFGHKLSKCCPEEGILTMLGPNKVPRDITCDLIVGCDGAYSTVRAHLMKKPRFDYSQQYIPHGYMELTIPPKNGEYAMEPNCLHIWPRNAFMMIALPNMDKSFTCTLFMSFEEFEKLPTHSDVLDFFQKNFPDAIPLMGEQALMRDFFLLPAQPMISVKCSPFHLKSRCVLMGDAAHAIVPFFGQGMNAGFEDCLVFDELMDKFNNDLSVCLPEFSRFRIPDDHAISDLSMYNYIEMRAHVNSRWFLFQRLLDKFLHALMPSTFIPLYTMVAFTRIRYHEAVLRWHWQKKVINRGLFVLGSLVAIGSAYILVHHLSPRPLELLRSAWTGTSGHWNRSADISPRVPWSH

`COc1ccc(S(=O)(=O)Nc2nc(-c3cccc([N+](=O)[O-])c3)cs2)cc1OC`: the AUC(0-t) in data set [1] was found to be 4.3 µM·h; in [8], 510 µM·h. This compound also returned an AUC/dose in data set [2] of 90000 nM·kg·h/mg. The same compound registered a maximum concentration (Cmax) in [3] of 0.55 µM. Also, the Cmax/dose in data set [4] came to 11 µM. For the same compound, in data set [5], the Tmax was found to be 30 min. Also, the fraction unbound at 6 h in data set [6] is less than 0.01. For the same compound, in [7], the IC50 stood at 8 µM. The AUC(0-inf) in [9] was 550 µM·h. Further, the clearance in data set [10] is 0.018 L/h/kg. The Vd in [11] was 0.15 L/kg. Moreover, the mean residence time (MRT) in [12] came out at 498 min.
For `COc1ccc(S(=O)(=O)Nc2nc(-c3cccc([N+](=O)[O-])c3)c(CN3CCCCC3)s2)cc1OC`, the Cmax/dose in data set [13] came to 0.11 µM. Besides, the Tmax in data set [14] worked out at 30 min. The compound also displayed a half-life at 10 µM in data set [15] greater than 1080 min. Further, the half-life at 5 µM in data set [16] was greater than 150 min. The maximum concentration (Cmax) was 1.1 µM in [17] and 3.4 µM in data set [18]. This compound showed an IC50 in [19] of 4 µM. For the same compound, the exposure AUC(0-t) in [20] stood at 5.2 µM·h. Further, the area under the curve AUC(0-inf) in data set [21] came out at 5.2 µM·h. The same compound came in with a mean residence time MRT in [22] of 12 min. Also, the half-life in data set [23] is 43.2 min. For the same compound, in data set [24], the area under the curve (AUC) is 1.1 µM·h. Further, the t1/2 in data set [25] was determined as 12 min. In addition, the CLH in data set [26] stood at 220 µL/min/mg.
